Experimental data published in ChEMBL document CHEMBL1140133, “Phosphoramidate dinucleosides as hepatitis C virus polymerase inhibitors” (J Med Chem, 2008).

Legend:
Hepatitis C virus [1] = assay: Inhibition of HCV 1b histidine tagged NS5B-delta55 polymerase-mediated RNA synthesis expressed in Escherichia coli BL21 cells assessed as decrease in accumulation of pppGC product; design: species or system Hepatitis C virus subtype 1b
Outline: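 Recombinant NS5B-Δ55 with C-terminal His6, purified. Mix holds 10 µM RNA template (3′ end of HCV minus strand), 100 µM α-32P-CTP, 50 µM GTP and inhibitor 0–500 µM. Started with 1 µM NS5B, 30 °C 15 min, EDTA/formamide quench. pppGC resolved on sequencing gel, phosphorimager-quantified; IC50 fitted, ≥3 experiments.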

[2] = Cytotoxicity against human Huh-5-2 cells after 3 days by MTS assay; assay type: cell-based
Outline: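 Parallel Huh-5-2 replicon cultures seeded 7000 cells/well, treated the same way as the antiviral assay (five 5-fold dilutions from ~60 µM, no G418). Cell proliferation measured 3 days after compound addition by MTS bioreduction to formazan, read on a plate reader.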

Hepatitis C virus [3] = assay: Antiviral activity against HCV 1b in human Huh-5-2 cells assessed as inhibition of viral replication after 72 hrs by luciferase assay; assay type: functional, organism-based, Hepacivirus hominis; conditions: genotype 1b, Huh-5-2, 72 h
Outline: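 Huh-5-2 cells carrying HCV 1b subgenomic replicon (luciferase reporter), seeded 7000/well and left 24 h; five 5-fold serial dilutions from 50 µg/mL (~60 µM) added in medium without G418; 37 °C, 5% CO2, 72 h. Luciferase read after Glo-lysis; signal as % of untreated cultures, EC50 calculated. Interferon α-2a (500 IU) positive control.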

Compound	IC50 (Hepatitis C virus [1]) [µM]	CC50 at 72 h [2] [µM]	EC50 (Hepatitis C virus [3]) [µM]
CO[C@@H]1[C@H](OP(=O)(NCCCN(C)C)OC[C@H]2O[C@H](n3ccc(N)nc3=O)[C@H](O)[C@@H]2O)[C@H](COP(=O)(O)O)O[C@H]1n1cnc2c(=O)[nH]c(N)nc21 (stereo not given in full)	> 200		
CO[C@@H]1[C@H](OP(=O)(NCCCCCC(=O)O)OC[C@H]2O[C@@H](n3ccc(N)nc3=O)[C@H](O)[C@@H]2O)[C@@H](COP(=O)(O)O)O[C@H]1n1cnc2c(=O)[nH]c(N)nc21 (stereo not given in full)	69	> 60	41
COCCNP(=O)(OC[C@H]1O[C@@H](n2ccc(N)nc2=O)[C@H](O)[C@@H]1O)O[C@H]1[C@@H](OC)[C@H](n2cnc3c(=O)[nH]c(N)nc32)O[C@@H]1COP(=O)(O)O (stereo not given in full)	106	> 60	> 60
CO[C@@H]1[C@H](OP(=O)(NCCCCCC(=O)O)OC[C@H]2O[C@@H](n3ccc(N)nc3=O)[C@H](O)[C@@H]2O)[C@@H](CO)O[C@H]1n1cnc2c(=O)[nH]c(N)nc21 (stereo not given in full)	160		
COCCNP(=O)(OC[C@H]1O[C@@H](n2ccc(N)nc2=O)[C@H](O)[C@@H]1O)O[C@H]1[C@@H](OC)[C@H](n2cnc3c(=O)[nH]c(N)nc32)O[C@@H]1CO (stereo not given in full)	> 200		
CO[C@@H]1[C@H](OP(=O)(NCCCCCC(=O)O)OC[C@H]2O[C@@H](n3ccc(N)nc3=O)[C@H](O)[C@@H]2O)[C@@H](COP(=O)(O)S)O[C@H]1n1cnc2c(=O)[nH]c(N)nc21 (stereo not given in full)	52	> 60	38
COCCNP(=O)(OC[C@H]1O[C@@H](n2ccc(N)nc2=O)[C@H](O)[C@@H]1O)O[C@H]1[C@@H](OC)[C@H](n2cnc3c(=O)[nH]c(N)nc32)O[C@@H]1COP(=O)(O)S (stereo not given in full)	47	> 60	> 60
